NR2E3 ag-1 – inhibitors of NR2E3-RetCOR corepressor binding, primary screen, NR2E3 agonist project, biochemical, TR-FRET, GST-NR2E3, biotin-RetCOR. 1536-well. inhibition of corepressor binding, % at 4.78 µM. 0.12% of 320,000 active;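 active = percent inhibition above the cutoff of mean plus 3 SD of all tested compounds, set per screening campaign, cut at about 20% in these data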;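 also: 0% = DMSO wells and 100% = biotin wells as full block of FRET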
Target sequence (Q9Y5X4 whole entry, looked up): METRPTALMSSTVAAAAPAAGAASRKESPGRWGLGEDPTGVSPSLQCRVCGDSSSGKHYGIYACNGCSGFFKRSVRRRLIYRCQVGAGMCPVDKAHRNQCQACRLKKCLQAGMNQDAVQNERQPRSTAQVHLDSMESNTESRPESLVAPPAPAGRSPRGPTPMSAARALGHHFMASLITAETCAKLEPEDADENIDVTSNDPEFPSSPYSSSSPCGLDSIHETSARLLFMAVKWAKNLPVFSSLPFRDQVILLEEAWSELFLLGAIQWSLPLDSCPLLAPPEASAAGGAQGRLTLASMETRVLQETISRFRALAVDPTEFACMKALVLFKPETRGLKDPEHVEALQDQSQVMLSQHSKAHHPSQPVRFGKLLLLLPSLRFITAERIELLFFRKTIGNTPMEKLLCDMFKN
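Material: NR2E3–RetCOR corepressor complex / Incubation: Compound–protein incubation for 5 h at 4 °C / Dosing: compound at 4.8 µM, single dose / Detection: time-resolved FRET / Benchmarks: high control biotin, low control 0.6% DMSO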
MPTP inh – mitochondrial permeability transition pore inhibitors, primary screen, biochemical, isolated mouse mitochondria, absorbance | Ca2+ swelling absorbance, 30 min | inhibition, % at 10 µM | 1.4% of 360,000 active | AID 602449, 2012;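 active = inhibition of 50% or more, scaled per plate between neutral and stimulator controls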;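 also: 0% = DMSO wells given calcium and 100% = 1 mM EGTA wells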
Jurkat NFkB inh – inhibitors of induced NF-kB luciferase reporter, primary screen, TCR NF-kB activation inhibitor project, cell-based, luminescence, uHTS. Jurkat, PMA/ionomycin-induced NF-kB luciferase reporter. inhibition, % at 4 µM. 0.53% of 330,000 active; in the data active = inhibition above about 50%
aDG glyco up – activators of alpha-DG glycosylation, primary screen, uHTS, Pro5-aDG cells, AlphaScreen; alpha-DG glycosylation AlphaScreen (IIH6); 0% Pro5, 100% B10-LARGE cell signal; activation, % at 10 µM; 0.22% of 360,000 active; AID 624168, 2012;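 active = activation of at least 8% versus controls, or a plate z-score of at least 8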;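 also: Pro5 are CHO cells carrying HIG-tagged alpha-DG that lacks glycosylation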
697 NFkB inh – inhibitors of PMA/ionomycin-induced NF-kB reporter, 697 cells, primary screen, B-cell NF-kB inhibitor project, cell-based, luminescence, uHTS; 697 B-cell NF-kB luciferase reporter, 16 h; inhibition, % at 4 µM; 0.33% of 330,000 active; in the data active = inhibition above about 35%
NR2E3 ag-2 – NR2E3 agonists in two-hybrid cells, primary screen, cell-based, luminescence, CHO-S, Gal4-NCOR/VP16-NR2E3; Photoreceptor-specific nuclear receptor (Homo sapiens), Q9Y5X4; luciferase; inhibition of corepressor binding, % at 3.98 µM; 0.35% of 360,000 active; AID 602229, 2012;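 active = inhibition above the mean of all tested compounds plus 3 SD, cut at about 70% in these data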;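 also: 0% = DMSO with NR2E3 transfected cells and 100% = cells lacking NR2E3 construct; higher means lower luciferase signal from less NR2E3 corepressor binding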
Rh123 counter – fluorescence retest of MPTP screen hits in isolated mitochondria, single concentration. shares compounds with MPTP inh. membrane potential, Rhodamine 123 fluorescence. inhibition, % at 10 µM. 78% of 5,000 active. AID 624504, 2012; in the data active = inhibition above about 22%;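 also: 0% = DMSO vehicle and 100% = positive control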
MPTP abs DR – mitochondrial permeability transition pore inhibitors, dose response, biochemical, absorbance, uHTS hits; shares compounds with MPTP inh; isolated mitochondria swelling; IC50, µM; 58% of 780 active; AID 651561, 2012; in the data active = IC50 below about 20 µM
MPTP counter DR – fluorescent counter-screen in isolated mitochondria, dose response, counter-screen for MPTP inhibitor project, biochemical, fluorescence, uHTS hits. shares compounds with MPTP inh. isolated mitochondria counterscreen, fluorescence read-out. IC50, µM. 49% of 780 active; in the data active = IC50 below about 80 µM
* hit, by the source's call; i = inactive; · = no result given. In the library only some 2.4% were active in any assay of this set; here they are far more common.

SMILES	NR2E3 ag-1	MPTP inh	Jurkat NFkB inh	aDG glyco up	697 NFkB inh	NR2E3 ag-2	Rh123 counter	others
CN(Cc1cc([N+](=O)[O-])c2cccnc2c1O)C1CCCCC1	-2	·	-23	·	-18	·	·
COc1ccc(-n2nnnc2C(c2cc3ccccc3o2)N2CCN(C/C=C/c3ccccc3)CC2)cc1 (stereo unspecified)	·	2	·	0	·	2	·
CCc1cccc(N(C(=O)c2csnn2)C(C(=O)NC2CCCCC2)c2cccnc2)c1 (stereo unspecified)	2	0	-12	0	14	-9	·
O=C(Nc1cccc(Br)c1)Oc1cccc2cccnc12	·	75*	·	0	·	-15	102*
COc1ccc(/C=C2\NC(=O)C(C=NCc3ccccc3)=C2O)cc1	4	-3	-15	0	15	5	·
COC(=O)c1c(NC(=O)c2ccccc2)sc2c1CC(C)(C)NC2(C)C	1	73*	12	0	4	3	-5	MPTP abs DR=18*;MPTP counter DR=>80
Cc1ccc(NC(=S)Nc2ccc(OC(F)F)c(Cl)c2)cc1F	0	98*	5	0	4	-16	87*
CN(C)c1ccc(/C=C/c2nc3ccccc3s2)cc1	1	1	-34	0	-188	18	·
CCCCCCC1CC(CSC(=N)N)OC1=O (stereo unspecified)	0	91*	1	0	-15	2	-5	MPTP abs DR=i;MPTP counter DR=>80
CC1=CC(C)(C)N2C(=O)C3(N=C(N)NC(Nc4ccccc4)=N3)c3cc(C)cc1c32 (stereo unspecified)	-4	88*	31	0	10	-10	-12	MPTP abs DR=9.3*;MPTP counter DR=>80
CCN(CC)S(=O)(=O)c1cc(NC(=O)CO/N=C(\N)c2ccccc2Cl)ccc1C	2	0	5	0	5	-5	·
COc1ccc2nc(N3C(=O)/C(=C/c4ccc(Cl)cc4)NC3=S)sc2c1	·	95*	·	0	·	5	3
C=CCc1cccc(/C=N/NC(=O)C(C)Nc2ccc(C)cc2)c1O (stereo unspecified)	-1	80*	3	0	7	-39	62*
Cc1ccccc1NC(=O)c1cccc(NC(=O)c2ccco2)c1	2	3	-9	0	-4	-18	·
Cc1ccc(N(CC(=O)Nc2ccc(F)c(Cl)c2)S(=O)(=O)c2c(C)noc2C)cc1	0	58*	6	0	2	-12	101*
COc1ccc(C(=O)OCC(=O)NCC2CCCCC2)c(OC)c1	·	0	19	0	8	5	·
CC(C)Cc1ccc(C(C)C(=O)Nc2ccc(O)cc2)cc1 (stereo unspecified)	-6	73*	15	2	-11	8	38*
Cc1cc(C)c(CN2CCN(C(=O)Cn3ccc(N)nc3=O)CC2)c(C)c1	5	0	-5	0	3	3	·
Oc1ccc(C=Nc2ccccc2-c2nc3ccccc3[nH]2)c(O)c1	-3	2	-60	0	-82	-58	·
COc1ccccc1N(Cc1ccccc1)S(=O)(=O)c1cccc(C(=O)NC2CC(C)(C)NC(C)(C)C2)c1	-3	84*	25	9.1*	4	-2	-18	MPTP abs DR=7.6*;MPTP counter DR=>80
COC(=O)c1ccccc1Sc1ncnc2onc(C)c12	3	0	4	1	-3	-7	·
Cc1ccc(S(=O)(=O)N2CCCCC2)cc1NC(=O)CSc1nnc(C2CC2)n1N	·	0	-26	0	-6	-4	·
C1=C(c2ccc(-c3ccccc3)cc2)Nc2ncnn2C1c1ccco1 (stereo unspecified)	·	58*	·	0	·	-8	9
COc1ccc(CNc2cc(C)nc3ncnn23)c(OC)c1	-1	75*	47	2	21	47	34*
COc1ccc(CCNCc2ccc(OCc3ccccc3)cc2)cc1	2	98*	-8	0	-14	4	-2	MPTP abs DR=4.4*;MPTP counter DR=28*
SMILES	NR2E3 ag-1	MPTP inh	Jurkat NFkB inh	aDG glyco up	697 NFkB inh	NR2E3 ag-2	Rh123 counter	others
Cc1ccc(NC(=O)C2CCN(S(=O)(=O)c3ccc4c(c3)NC(=O)C(C)S4)CC2)c(C)c1 (stereo unspecified)	0	0	11	0	2	33	·
O=C(NCCC1=CCCCC1)Nc1ccc2nsnc2c1	2	85*	-107	2	-130	-153	85*
C/C(=N\NC(=O)c1cc(C)nc2ccccc12)c1ccncc1	-2	-1	9	-1	1	-47	·
CCOc1ccccc1N1CCN(C(=O)c2ccc(-c3ccc(OC(C)=O)cc3)cc2)CC1	0	-1	7	0	-13	12	·
O=C1c2ccccc2C2=Nc3ccccc3SC(c3cccc(F)c3)C12 (stereo unspecified)	-2	81*	32	0	-50	-13	66*
C/C(=C\C(=O)c1ccc(Br)cc1)NNC(=O)c1ccccc1	0	8	-2	0	27	-94	·
COc1ccccc1CNc1nc(NCc2cccs2)nc2ccsc12	·	78*	·	2	·	33	93*
CC1(C(=O)Nc2cccc(C#N)c2)CCN1C(=O)CCc1ccccc1 (stereo unspecified)	·	0	·	0	·	34	·
O=C(Nc1ccc(Cl)cc1)Nc1csc([N+](=O)[O-])c1	3	79*	-3	0	-52	-19	78*

Source: PubChem (several laboratories)
